Results: ChEMBL document CHEMBL3822410, “Novel substituted isoxazole FXR agonists with cyclopropyl, hydroxycyclobutyl and hydroxyazetidinyl linkers: Understanding and improving key determinants of pharmacological properties” (Bioorg Med Chem Lett, 2016)
≈ marks a conversion by molar mass, not a printed value. Calls of active or inactive are those of the source. The calls are words filed in the database; no cut-off is given here.

Key:
[1] = target: T1, Bile acid receptor (Homo sapiens) (UniProt Q96RI1); experiment: Agonist activity at GST-tagged FXR LBD (187 to 472 residues) (unknown origin) assessed as FXR interaction with b-CPSSHSSLTERHKILHRLLQEGSPS-COOH by FRET assay relative to GW4064
T1 sequence (whole entry): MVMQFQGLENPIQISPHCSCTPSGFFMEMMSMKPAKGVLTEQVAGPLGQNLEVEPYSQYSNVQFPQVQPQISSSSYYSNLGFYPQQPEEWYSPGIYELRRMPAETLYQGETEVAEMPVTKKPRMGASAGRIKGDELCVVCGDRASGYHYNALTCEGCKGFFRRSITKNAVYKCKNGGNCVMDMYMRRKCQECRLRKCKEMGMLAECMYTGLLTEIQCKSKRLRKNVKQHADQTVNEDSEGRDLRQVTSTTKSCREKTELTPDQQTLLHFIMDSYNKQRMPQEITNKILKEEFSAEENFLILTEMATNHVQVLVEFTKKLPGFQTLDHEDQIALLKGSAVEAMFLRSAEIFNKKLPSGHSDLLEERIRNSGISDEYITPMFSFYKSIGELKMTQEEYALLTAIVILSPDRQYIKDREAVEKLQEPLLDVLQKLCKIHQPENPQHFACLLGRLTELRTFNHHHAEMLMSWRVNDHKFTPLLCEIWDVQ

[2] = Apparent oral clearance in C57BL/6J mouse at 5 mg/kg; type: ADME, organism-based; conditions: in vivo
How it was run: (§1)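 Mice dosed 5 mg/kg orally and 1 mg/kg intravenously; bioavailability from both arms, all other parameters (AUC, Cmax, T1/2, Cl/F, Vd/F) calculated from the oral arm.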

[3] = system: Mus musculus; experiment: Reduction in total triglyceride level in high fat diet enriched with cholesterol fed C57BL/6J mouse plasma at 10 mg/kg, po through gavage for 10 days measured after 4 hrs of final dosage relative to vehicle treated-control; type: functional, organism-based
How it was run: (§2)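 C57BL/6J mice pre-fed and kept on high fat diet (60% kcal fat) with 1% (w/w) cholesterol; 10 mg/kg by oral gavage for 10 days. Plasma total cholesterol and triglycerides taken at sacrifice 4 h after final dose, expressed as % change versus vehicle group.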

[4] = target: T1, Bile acid receptor (Homo sapiens); experiment: Agonist activity at C-terminal Gal4-tagged human FXR (187 to 472 residues) expressed in HEK-293 cells co-expressing pFRluc by mammalian one hybrid assay relative to GW4064; type: cell-based; conditions: HEK293
How it was run: (§3)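 Transient transfection of HEK293 cells with Gal4 DBD–human FXR LBD (187–472) chimera under CMV promoter plus pFRluc Gal4-driven firefly luciferase reporter. Cells treated with serial compound dilutions. EC50 from at least three experiments; efficacy is extrapolated maximum signal of the dose-response, GW4064 set to 100%.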

[5] = Oral bioavailability in C57BL/6J mouse at 5 mg/kg; type: ADME, organism-based; conditions: in vivo; how it was run: as §1
[6] = AUC in C57BL/6J mouse at 5 mg/kg, po and 1 mg/kg, iv; type: ADME, organism-based; conditions: in vivo; how it was run: as §1
[7] = Aqueous solubility of the compound; type: physicochemical; conditions: buffer
[8] = Half life in C57BL/6J mouse at 5 mg/kg, po and 1 mg/kg, iv; type: ADME, organism-based; conditions: in vivo; how it was run: as §1
[9] = target: T2, Nuclear receptor subfamily 1 group I member 2 (Homo sapiens, UniProt O75469); experiment: Agonist activity at PXR (unknown origin) up to 5 uM
T2 sequence (O75469 whole entry): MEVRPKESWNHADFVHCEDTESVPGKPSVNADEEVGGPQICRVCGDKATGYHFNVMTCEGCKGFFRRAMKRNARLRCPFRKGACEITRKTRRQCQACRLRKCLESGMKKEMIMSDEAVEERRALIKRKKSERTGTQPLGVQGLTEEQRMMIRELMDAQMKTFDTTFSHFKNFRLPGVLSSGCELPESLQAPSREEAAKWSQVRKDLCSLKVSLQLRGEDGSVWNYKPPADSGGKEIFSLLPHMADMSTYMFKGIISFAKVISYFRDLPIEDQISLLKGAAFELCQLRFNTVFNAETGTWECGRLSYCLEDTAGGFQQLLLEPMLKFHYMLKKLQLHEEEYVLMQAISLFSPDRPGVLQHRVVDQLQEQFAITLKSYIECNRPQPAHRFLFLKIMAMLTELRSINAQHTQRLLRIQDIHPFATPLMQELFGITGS

[10] = Cmax in C57BL/6J mouse at 5 mg/kg, po and 1 mg/kg, iv; type: ADME, organism-based; conditions: in vivo; how it was run: as §1
[11] = Apparent oral volume of distribution in C57BL/6J mouse at 5 mg/kg; type: ADME, organism-based; conditions: in vivo; how it was run: as §1
[12] = Permeability of the compound assessed as compound enrichment in membrane compartment measured after 16 hrs by PAMPA assay relative to control; type: ADME
How it was run: (§4)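 PAMPA, 16 h at rt. Flux = [C_acceptor/(C_donor + C_acceptor)] × 100 × 2. Membrane enrichment = C_membrane × 2/(C_acceptor + C_donor), membrane phase extracted into a volume equal to the acceptor or donor compartment.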

[13] = Permeability of the compound assessed as compound influx measured after 16 hrs by PAMPA assay; type: ADME; how it was run: as §4
[14] = target: T3, Bile acid receptor (Homo sapiens, UniProt Q96RI1); experiment: Agonist activity at GST-tagged FXR LBD (187 to 472 residues) (unknown origin) assessed as FXR interaction with b-CPSSHSSLTERHKILHRLLQEGSPS-COOH by FRET assay
T3 sequence (Q96RI1 whole entry): T1 sequence (whole entry)

[15] = target: T3, Bile acid receptor; experiment: Agonist activity at C-terminal Gal4-tagged human FXR (187 to 472 residues) expressed in HEK-293 cells co-expressing pFRluc by mammalian one hybrid assay; type: cell-based, HEK293; how it was run: as §3
[16] = system: Mus musculus; experiment: Reduction in total cholesterol level in high fat diet enriched with cholesterol fed C57BL/6J mouse plasma at 10 mg/kg, po through gavage for 10 days measured after 4 hrs of final dosage relative to vehicle treated-control; type: functional, organism-based; how it was run: as §2

Efficacy [1] [%] | CL/F [2] [mL/min/kg] | Efficacy [4] [%] | bioavailability [5] [%] | AUC [6] [ng·h/mL] | solubility [7] [µM] | half-life [8] [min] | Activity [9] | Cmax [10] [ng/mL] | Vd/F [11] [L/kg] | fold change (FC) [12] | permeability [13] [%] | EC50 [14] [nM] | EC50 [15] [nM] | SMILES | Activity [3] | Activity [16]
100 | 16 | 78 | 18 | 960 | 171 (≈ 105 µg/mL) | 36 | Not Active | 1470 | 0.8 | 11 | 46 | 9 | 110 | CC(C)n1nc(C(=O)O)cc1[C@H]1C[C@](O)(c2ccc(OCc3c(-c4c(Cl)cccc4Cl)noc3C3CC3)cc2Cl)C1 | Active | Active
102 | – | 71 | – | – | 197 (≈ 116 µg/mL) | – | Not Active | – | – | 3 | 35 | 7 | 552 | O=C(O)c1cncc(N2CC(O)(c3ccc(OCc4c(-c5c(Cl)cccc5Cl)noc4C4CC4)cc3Cl)C2)c1 | – | –
